Compound activity (PubChem)
HUVEC inhibit: blocks proliferation of human endothelial cells. HUVEC proliferation, CellTiter-Glo luminescence, 72 h; active compounds read low. viability, % at 10 µM (by protocol). actives 1.1% (n = 86,000);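 active = viability at or below 30%; inactive = viability above 30%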
Pyk2 oligo antag: antagonists of human Pyk2 oligomerization. z-score (the deposit names both 25 µM and 10 µM). actives 0.83% (n = 99,000). Q293 cells, Pyk2 FERM NanoBiT luminescence; active compounds read low. Q14289;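 active = Z-score of -3 or lower, scaled per plate to the spread of control and sample wells; inactive = z-score above -3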;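 note: negative z-score means lost luminescence so less FERM oligomerization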
Target sequence (Q14289 whole entry, looked up): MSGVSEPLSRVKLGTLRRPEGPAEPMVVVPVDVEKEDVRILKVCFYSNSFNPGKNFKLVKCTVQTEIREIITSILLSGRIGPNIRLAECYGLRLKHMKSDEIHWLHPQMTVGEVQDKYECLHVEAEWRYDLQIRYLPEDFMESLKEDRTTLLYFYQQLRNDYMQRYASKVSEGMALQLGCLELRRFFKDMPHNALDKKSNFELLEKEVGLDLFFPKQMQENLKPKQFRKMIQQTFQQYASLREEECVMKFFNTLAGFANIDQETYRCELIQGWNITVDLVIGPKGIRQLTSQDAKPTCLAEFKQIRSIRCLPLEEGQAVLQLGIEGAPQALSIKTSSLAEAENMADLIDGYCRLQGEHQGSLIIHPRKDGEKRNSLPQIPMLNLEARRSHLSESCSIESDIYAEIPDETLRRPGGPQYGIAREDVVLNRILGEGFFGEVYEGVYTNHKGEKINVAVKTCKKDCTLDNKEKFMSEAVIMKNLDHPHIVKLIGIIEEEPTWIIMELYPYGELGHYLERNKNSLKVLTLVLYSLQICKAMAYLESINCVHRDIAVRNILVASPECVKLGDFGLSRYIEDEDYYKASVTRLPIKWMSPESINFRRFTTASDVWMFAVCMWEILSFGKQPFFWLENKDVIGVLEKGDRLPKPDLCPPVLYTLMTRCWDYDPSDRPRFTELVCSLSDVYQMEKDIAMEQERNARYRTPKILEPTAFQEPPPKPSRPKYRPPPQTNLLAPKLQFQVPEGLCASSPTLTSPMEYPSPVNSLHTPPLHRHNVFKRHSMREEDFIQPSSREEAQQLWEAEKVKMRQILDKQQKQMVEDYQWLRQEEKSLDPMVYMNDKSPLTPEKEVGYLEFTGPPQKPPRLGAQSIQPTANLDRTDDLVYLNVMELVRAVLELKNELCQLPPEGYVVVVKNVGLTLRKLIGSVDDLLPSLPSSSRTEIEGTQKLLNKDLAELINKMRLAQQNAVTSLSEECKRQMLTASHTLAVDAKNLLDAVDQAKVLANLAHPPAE
H69AR growth 86K: blocks growth of human H69AR lung tumor cells; H69AR lung tumor viability, ATP luminescence, 72 h; active compounds read low; viability, % at 10 µM; actives 6% (n = 85,000); AID 598;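 active = viability at or below 40%; inactive = viability above 40%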;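 note: multidrug resistant small cell line overexpressing MRP-1 efflux transporter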
bCat KO growth: beta-catenin-lacking colon tumor cell growth suppression; actives 1.5% (n = 140,000); HCT116 beta-catenin knockout viability, CellTiter-Glo, 60 h; active compounds read low; AID 818; viability, % at 10 µM;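 active = viability at or under a set limit, the compound median less 4 SD, cut at about 6% in these data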
Fibroblast inh: blocks proliferation of human lung fibroblasts; LL 47 human lung fibroblast viability, ATP luminescence; active compounds read low; viability, % at 10 µM; actives 1.1% (n = 85,000); AID 719;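 active = viability at or below 50% in the single dose screen; inactive = viability above 50%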;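 note: compound exposure lasted 72 h before the ATP readout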
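material = human LL 47 lung fibroblast cells | dosing = compounds added from tenfold dosing solution, 0.1% DMSO final | timing = overnight cell rest, 72 h compound treatment at 37 °C | measured by = CellTiter-Glo luminescence measuring cellular ATP | evaluation = % viability versus median cells-only luminescence | control set = cell-only wells, no compound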
HCT116 PTEN-null: PTEN-deleted cell growth suppression; HCT116 PTEN-null viability, CellTiter-Glo, 60 h; active compounds read low; viability, % at 10 µM; actives 1.2% (n = 140,000);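 active = viability at or below a set limit, 4 SD under the median of all tested compounds, cut at about 3.7% in these data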;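 note: PTEN knockout HCT116 line with beta catenin targeted HCT116 as companion control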
A number is an active result; - = inactive; . = no result shown. Only a selection was taken, and hits are over-represented in it overall.

SMILES | HUVEC inhibit | Pyk2 oligo antag | H69AR growth 86K | bCat KO growth | Fibroblast inh | HCT116 PTEN-null
CC(C)(C)C(=O)/C(=C\c1ccc([N+](=O)[O-])cc1)n1cncn1 | 2.1 | . | - | 1.4 | 2.1 | 1.6
CNc1nc(-c2ccccn2)nnc1-c1ccccc1 | 11.1 | - | - | - | 13.5 | -
Cc1cc(C)c2c(c1)-c1c(ssc1=S)C(C)(C)N2C(=O)CSc1nncn1C | - | - | 13 | - | - | -
COc1cc(N=c2ssnc2Cl)cc(OC)c1 | - | - | 0.0 | - | - | -
CCOc1ccc(C2=NNC(c3cccs3)=Nc3ccc(OC)cc32)cc1OCC | - | - | 38 | - | - | -
O=[N+]([O-])c1cc(S(=O)(=O)c2ccc(N3CCCCC3)c([N+](=O)[O-])c2)ccc1N1CCCCC1 | . | - | . | - | . | -
Cc1sc2nc3c4ccccc4c(NCc4ccco4)nn3c(=O)c2c1C | - | - | 34 | - | - | -
COc1ccc(C2C=C(c3ccccc3)Nc3ncnn32)cc1 (configuration not stated) | - | - | - | - | - | -
CCCCCCn1c(=O)[nH]c2nc3cc(N)ccc3nc2c1=O | . | . | . | - | . | -
COc1ccc(N2CCN(CC(O)COc3ccccc3[N+](=O)[O-])CC2)cc1 (configuration not stated) | . | . | . | - | . | -
CCOC(=O)/C(=N\Nc1cc(C(F)(F)F)ccc1Cl)N(CC)CC | . | - | . | - | . | -
Cc1cccc(N(C(=O)c2ccc(CN3CCOCC3)o2)C(C(=O)NC(C)(C)C)c2ccc(F)cc2)c1 (configuration not stated) | - | - | - | - | - | -
CC1(C)Cc2c(C#N)c(NCc3ccco3)nc(-c3ccco3)c2CO1 | - | - | 20.1 | - | - | -
O=C(N/N=C/c1ccncc1)C1C2CCCCCCC21 (configuration not stated) | . | . | . | - | . | -
CC(C)Oc1ccc(C(=O)Nc2nnc(SCC(=O)N3CCOCC3)s2)cc1 | . | . | . | - | . | -
Nc1c(C(=O)NC2CC2)c2nc3ccccc3nc2n1-c1ccc2c(c1)OCO2 | - | - | - | - | - | -
COc1ccc(N/N=C(/N=Nc2nc(C)cc(=O)[nH]2)c2ccccc2)cc1 | 20.7 | - | 27.4 | - | 16.2 | -
CC(O)CN1C(=O)C(CC(=O)Nc2ccc(Cl)cc2)SC1=Nc1ccccc1 (configuration not stated) | - | - | 39 | - | - | -
Cc1ccc(C(=O)/C=C/c2ccc(F)cc2)o1 | . | . | . | - | . | -
CCOC(=O)c1c(N)sc2c(OC)c(Br)ccc12 | 26.6 | - | - | - | - | -
C=CCNC(=S)N/N=C(\C)c1ccccn1 | 18.9 | - | 20.5 | - | 9.2 | -
COCC(O)CSc1nc(C)[nH]c1[N+](=O)[O-] (configuration not stated) | - | - | - | - | - | -
N#Cc1nc(-c2ccc(OCc3ccccc3)cc2)oc1N1CCC(C(N)=O)CC1 | 29 | - | 37 | - | - | -
CC(Oc1ccc(Cl)cc1Cl)c1nc(-c2ccc(NC(=O)c3ccco3)cc2)no1 (configuration not stated) | - | - | - | - | - | -
COc1ccc(C(=O)CSc2nc(C)cc(=O)[nH]2)cc1 | - | - | - | - | - | -
SMILES | HUVEC inhibit | Pyk2 oligo antag | H69AR growth 86K | bCat KO growth | Fibroblast inh | HCT116 PTEN-null
COc1ccc2c(c1)c(=O)oc1cc3oc(C)c(C)c3cc12 | - | . | - | - | - | -
O=c1c2c3nc4ccccc4nc3n(/N=C/c3ccco3)c2ncn1CCC1=CCCCC1 | 28.7 | - | - | . | - | .
Cc1csc(NC(=O)C(F)(F)F)n1 | . | . | . | - | . | -
O=C(NNS(=O)(=O)c1ccc2ccccc2c1)c1cccnc1 | . | - | . | - | . | -
Oc1ccccc1-c1nc2cnccn2c1Nc1ccc2c(c1)OCCO2 | - | - | - | 4.3 | - | 3.3
COc1ccc2nc(NC(=O)c3cccc(OCc4c(C)noc4C)c3)sc2c1 | - | - | 21 | - | - | -
Brc1ccc(NCc2cccc3ccccc23)nc1 | - | - | - | - | - | -
O=C(CSc1nnc(SCc2ccc(Cl)cc2)s1)c1ccc2c(c1)OCO2 | . | . | . | - | . | -
Cc1sc(NC(=O)c2ccc(Cl)s2)c(C(N)=O)c1C | - | - | 11.0 | - | - | -
CCOc1ccc(C(=O)Nc2cc(-c3nc4ccccc4[nH]3)ccc2Cl)cc1[N+](=O)[O-] | . | . | . | 1.2 | . | 1.2
O=C(c1cc(-c2ccncc2)nc2ccc(Br)cc12)N1CCN(c2ccccn2)CC1 | - | - | 21.9 | - | - | -
Cc1ccc2c(c1)nnn2C1CCN(S(C)(=O)=O)CC1 | - | - | - | - | - | -
CCOc1cc(/C=C\c2[nH]c(=O)[nH]c(=O)c2[N+](=O)[O-])ccc1OC(C)CC (configuration not stated) | 15 | . | - | - | - | -
Cc1cc(NC(=O)CSc2nc3ccc(Cl)cc3[nH]2)no1 | - | - | - | - | - | -
CC(C)C(=O)NC(c1ccccc1Cl)c1c(O)ccc2ccccc12 (configuration not stated) | . | -3.81 | . | - | . | -
O=C(Nc1nc2ccccc2s1)C1CC(=O)N(c2ccc(Br)cc2)C1 (configuration not stated) | - | - | - | - | - | -
CCc1ccc2[nH]c(=O)c(C3C(C#N)=C(N)Oc4c3ccc3cccnc43)cc2c1 (configuration not stated) | - | - | 0.8 | - | - | -
CC(=O)c1c(C)nc(-c2ccc(Cl)cc2Cl)n1O | - | - | - | - | - | 1.2
CCCCc1ccc(-n2nnnc2SCC(=O)Nc2cc(OC)c([N+](=O)[O-])cc2C)cc1 | . | . | . | - | . | -
O=C(OCC(=O)N1CCN(c2ccccc2)CC1)c1ccco1 | - | - | 29.5 | - | - | -
O=C(NCCN1CCOCC1)NC1(C(F)(F)F)Oc2ccc(Cl)cc2O1 (configuration not stated) | . | . | . | - | . | -
Cc1cc(C)nc(SCC(=O)Nc2ccc(N3CCOCC3)c(Cl)c2)n1 | - | - | - | - | - | -
COc1ccc(NC(=O)CSc2nc(-c3ccc(C)cc3)cc(C(F)(F)F)c2C#N)cc1 | . | - | . | - | . | -
CC(C)C1C(C#N)=C(N)Oc2n[nH]c(-c3ccc4ccccc4c3)c21 (configuration not stated) | - | - | 16 | - | - | -
C=CCN(CCNP(=O)(OCC)OCC)CP(=O)(OCC)OCC | - | - | - | - | - | -
COc1c2occc2c(OC)c2c(=O)cc(C(F)(F)F)oc12 | - | - | - | - | - | -
COc1ccc2nc(NC(=O)c3cc(C)oc3C)sc2c1 | - | - | - | - | - | -
CCc1cc(SC#N)cc(CC)c1NC(=O)CCl | . | . | . | 1.9 | . | 1.6
O=C(Nc1ccc(Cl)c(Cl)c1)Nc1ccc(Br)cc1F | . | . | . | 4.9 | . | -
